The values that follow come from ChEMBL document CHEMBL1131015, “Homonojirimycin isomers and N-alkylated homonojirimycins: structural and conformational basis of inhibition of glycosidases” (J Med Chem, 1998).

Each structure is given as a SMILES string. pIC50: −log10 of the molar value.

For test [1], the target named is Alpha-galactosidase (Coffea arabica) (UniProt Q42656). The note with it: 1000 uM.
For test [2], the species on record is Bos taurus. The note with it: 1000 uM.
The species entered for test [3] is Rattus norvegicus. The note with it: 1000 uM.
Test [4] can be described thus: Inhibitory activity measured against beta-galactosidase of rat intestinal lactase by colorimetric assay using the D-glucose oxidase-peroxidase method. The essentials: (§1)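 Enzyme source was brush border membranes from the intestine of male Wistar rats. Each activity was run with the appropriate disaccharide as substrate at that enzyme's optimum pH. Released D-glucose was quantified colorimetrically by the glucose oxidase–peroxidase method.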

For test [5], the target named is T1, Tissue alpha-L-fucosidase (Rattus norvegicus) (UniProt P17164).
T1 sequence (whole entry): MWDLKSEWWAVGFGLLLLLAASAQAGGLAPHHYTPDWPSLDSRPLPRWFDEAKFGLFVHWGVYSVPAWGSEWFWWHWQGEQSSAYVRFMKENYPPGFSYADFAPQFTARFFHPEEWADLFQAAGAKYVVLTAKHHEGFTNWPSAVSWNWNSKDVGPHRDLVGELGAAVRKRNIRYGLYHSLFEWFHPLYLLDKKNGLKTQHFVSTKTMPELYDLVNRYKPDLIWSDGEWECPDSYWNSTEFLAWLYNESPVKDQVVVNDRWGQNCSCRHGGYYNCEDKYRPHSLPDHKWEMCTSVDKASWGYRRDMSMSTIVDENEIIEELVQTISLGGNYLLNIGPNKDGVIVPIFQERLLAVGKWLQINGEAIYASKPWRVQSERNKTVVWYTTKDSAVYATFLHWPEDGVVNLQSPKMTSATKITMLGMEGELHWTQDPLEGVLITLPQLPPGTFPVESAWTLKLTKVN
Conditions: 1000 uM.

A short description of test [6]: Inhibitory activity measured against beta-galactosidase of bovine liver by colorimetric assay using the D-glucose oxidase-peroxidase method. The note with it: in the assay text read “p-nitrophenyl glycoside method” for “D-glucose oxidase-peroxidase method”. On the set-up: species or system Bos taurus. Put shortly: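 Activity was measured with the appropriate p-nitrophenyl glycoside as substrate at each enzyme's optimum pH. The reaction was stopped with 400 mM Na2CO3, and released p-nitrophenol was read spectrophotometrically at 400 nm.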

Test [7] is described as follows: Inhibitory activity measured against beta-galactosidase of rat intestinal lactase by colorimetric assay using the D-glucose oxidase-peroxidase method. Put shortly:
as §1

Alpha-galactosidase (Coffea arabica), sequence (Q42656 whole entry, looked up): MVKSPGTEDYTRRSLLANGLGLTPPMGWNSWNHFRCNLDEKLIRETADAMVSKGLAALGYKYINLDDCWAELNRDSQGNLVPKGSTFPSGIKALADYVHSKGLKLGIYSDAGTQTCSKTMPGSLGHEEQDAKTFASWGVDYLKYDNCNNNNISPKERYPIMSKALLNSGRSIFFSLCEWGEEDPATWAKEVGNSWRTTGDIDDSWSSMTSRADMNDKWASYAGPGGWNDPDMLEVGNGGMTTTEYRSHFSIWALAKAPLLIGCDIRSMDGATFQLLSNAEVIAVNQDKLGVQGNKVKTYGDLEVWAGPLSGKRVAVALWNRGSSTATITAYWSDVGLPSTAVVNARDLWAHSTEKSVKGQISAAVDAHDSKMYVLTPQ

What is called inhibition is the percentage by which the read-out fell short of the control. In the case of `OC[C@H]1N[C@H](CO)[C@@H](O)C(O)[C@@H]1O` (stereo partly drawn), the inhibition in test [1], in test [2] and in test [3] was less than 50% each time.

Take `OC[C@@H]1N[C@H](CO)[C@@H](O)[C@H](O)[C@@H]1O`: the inhibition in test [1], in test [2] and in test [3] was less than 50% each time.

What is called pIC50 is the IC50 on a negative log10 scale, so that one unit is a factor of ten. High values mean a low IC50, low ones a high IC50. `OC[C@H]1N[C@H](CO)[C@H](O)C(O)[C@H]1O` (stereo partly drawn): the pIC50 in test [4] was 3.54. The inhibition in test [5] was less than 50%.

As to `OC[C@H]1N[C@H](CO)[C@@H](O)[C@H](O)[C@H]1O`, the inhibition in test [5], in test [1], in test [2] and in test [3] was less than 50% throughout.

With `OC[C@@H]1N[C@H](CO)[C@@H](O)[C@H](O)[C@H]1O`, the inhibition in test [5], in test [1], in test [2] and in test [3] was less than 50% throughout.

As for `OCC1NC(CO)[C@@H](O)C(O)C1O` (stereo partly drawn), the pIC50 in test [6] was 4.07; in test [7], 3.89.
